pCIP destab: compounds decreasing mouse p/CIP protein stability; F442A p/CIP-EGFP cells, EGFP fluorescence, 16 h; decrease of EGFP signal, % at 10 µM; 0.01% of 290,000 active;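 active = EGFP signal decrease of at least 30% at 10 µM or well 3 SD below plate mean, unless failing retest; inactive = the rest, including hits failing retest or dose response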
Target sequence (Q05BA5 1-1403): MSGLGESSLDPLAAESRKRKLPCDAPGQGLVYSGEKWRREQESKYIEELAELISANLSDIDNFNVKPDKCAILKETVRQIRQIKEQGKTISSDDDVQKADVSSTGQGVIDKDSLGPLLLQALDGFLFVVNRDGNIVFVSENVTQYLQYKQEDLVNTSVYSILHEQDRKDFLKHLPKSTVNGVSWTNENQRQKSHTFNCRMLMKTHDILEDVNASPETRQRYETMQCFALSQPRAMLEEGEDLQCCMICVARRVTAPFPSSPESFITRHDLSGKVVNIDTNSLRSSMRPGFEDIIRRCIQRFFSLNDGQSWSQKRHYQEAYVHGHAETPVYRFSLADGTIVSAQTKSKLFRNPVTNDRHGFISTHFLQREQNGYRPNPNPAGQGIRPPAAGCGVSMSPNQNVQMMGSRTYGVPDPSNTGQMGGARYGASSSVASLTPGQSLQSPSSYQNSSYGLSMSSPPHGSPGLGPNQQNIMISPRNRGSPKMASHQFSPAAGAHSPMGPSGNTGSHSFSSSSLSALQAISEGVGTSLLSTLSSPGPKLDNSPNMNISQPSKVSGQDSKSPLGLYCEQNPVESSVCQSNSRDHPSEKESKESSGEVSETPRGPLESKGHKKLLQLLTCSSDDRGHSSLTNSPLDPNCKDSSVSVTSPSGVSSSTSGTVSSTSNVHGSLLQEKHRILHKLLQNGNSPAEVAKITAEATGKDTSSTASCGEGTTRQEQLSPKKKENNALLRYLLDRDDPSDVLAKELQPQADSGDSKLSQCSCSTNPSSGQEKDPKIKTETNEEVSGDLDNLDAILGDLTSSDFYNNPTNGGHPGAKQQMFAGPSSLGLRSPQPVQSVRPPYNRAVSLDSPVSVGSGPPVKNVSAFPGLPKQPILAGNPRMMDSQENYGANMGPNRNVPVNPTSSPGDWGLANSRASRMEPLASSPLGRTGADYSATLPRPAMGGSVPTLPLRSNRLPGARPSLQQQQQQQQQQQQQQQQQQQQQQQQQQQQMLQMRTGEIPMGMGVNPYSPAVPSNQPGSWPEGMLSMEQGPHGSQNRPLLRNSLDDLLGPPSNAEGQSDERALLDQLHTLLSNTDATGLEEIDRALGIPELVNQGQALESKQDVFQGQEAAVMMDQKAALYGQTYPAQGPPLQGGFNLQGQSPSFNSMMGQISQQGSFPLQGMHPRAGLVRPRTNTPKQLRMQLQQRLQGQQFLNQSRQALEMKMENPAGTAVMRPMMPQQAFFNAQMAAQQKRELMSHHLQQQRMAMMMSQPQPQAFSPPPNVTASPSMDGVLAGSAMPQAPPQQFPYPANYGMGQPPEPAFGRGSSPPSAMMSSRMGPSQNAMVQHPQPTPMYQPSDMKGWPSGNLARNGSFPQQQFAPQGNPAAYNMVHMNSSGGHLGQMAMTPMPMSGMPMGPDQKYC
Pemphigus Ab inh: blocks pemphigus antibody binding to human desmoglein-3 | P32926 | binding (percent of control), % at 10 µM | DSG3-coupled beads, scFv-anti-DSG3-GFP binding, flow cytometry; active compounds read low | 0.48% of 310,000 active | AID 588358;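 active = binding more than 3 SD below its plate's average and above zero; inconclusive = below that plate limit but binding exactly zero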;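 note: hits lower antibody fragment binding to DSG3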
CHT PAM: allosterically activates the human high affinity choline transporter. Q9GZV3. CHT-expressing cells, membrane potential dye, choline EC20; active compounds read high; LV-AA mutant CHT in HEK293 cells. B-score at 10 µM. 0.49% of 310,000 active;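 active = initial fluorescence not abnormally high and integrated response B-score, plate-corrected, over 3 SD above library mean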
GPR7 antagonist: blocks human GPR7 receptor signaling | GPR7-expressing cells, fluorescence antagonist assay | AID 1861 | inhibition, % at 4.4 µM | P48145 | 1.1% of 290,000 active; in the data active = inhibition above about 16%, passing the limit was not always enough;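 note: cells stimulated with the agonist NPW; 0% = agonist with vehicle and 100% = vehicle without agonist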
CHT block: human CHT choline transport inhibition; Q9GZV3; B-score at 10 µM; 0.86% of 310,000 active; CHT-expressing cells, membrane potential dye, choline response; active compounds read low;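 active = B-score over 3 SD under the library average, and starting fluorescence ratio not unusually high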;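 note: choline stimulus applied at its EC90 after an EC20 pre-addition; B-score computed on integrated fluorescence ratio after choline addition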
T cell modulator: T cell immune modulators affecting CD8 T cell-vesicle binding | 2C CD8+ T cell-vesicle binding, flow cytometry; active compounds read low | 0.068% of 330,000 active | AID 2052 | response (vesicle binding), % at 7 µM;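 active = response, share of CD8 T cells binding vesicles, and their 90th percentile fluorescence all below set limits, cut at about 80% in these data, passing the limit was not always enough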;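 note: values below 100% mean blocked vesicle binding to the CD8+ T cells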
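Read-out – percent CD8+ FL2 mean versus row control · System – murine 2C transgenic CD8+ T lymphocytes · Times – 1.5 h cell–vesicle binding at 37 °C, then 20 min icy labelling · Control set – naked vesicles low, QL9 vesicles with vehicle high · Detection – cytometric PE anti-B7-1 and Alexa647 anti-CD8 signals after 1% paraformaldehyde fixation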
GPR7 antag conf: human GPR7 antagonism, confirmation assay; GPR7-expressing cells, calcium fluorescence antagonist mode; shares compounds with GPR7 antagonist; inhibition, % at 4.4 µM; AID 1952; 52% of 2,400 active; in the data active = inhibition above about 24%;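 note: stimulated with the GPR7 agonist NPW; 0% = agonist plus vehicle and 100% = vehicle alone without agonist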
MCHR1 antag: counter-screen for GPR7 antagonists: antagonists of human MCHR1; inhibition, % at 4.4 µM; MCHR1-expressing cells, fluorescence antagonist assay; shares compounds with GPR7 antagonist; 62% of 2,400 active; in the data active = inhibition above about 22%;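 note: 0% = vehicle with agonist and 100% = vehicle without agonist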
An asterisk follows results filed as active; i = inactive; ? = inconclusive; . = no result shown. The list is not random: actives were taken first. Their share in the collection is about 2.3%.

SMILES	pCIP destab	Pemphigus Ab inh	CHT PAM	GPR7 antagonist	CHT block	T cell modulator	GPR7 antag conf	MCHR1 antag
CC(C)[C@H](N)C(=O)N[C@H]1CCC2C3CC=C4C[C@@H](O)CC[C@]4(C)C3CC[C@@]21C (some centres undefined)	.	100.0	.	.	.	.	.	.
Cc1cccc(C(=O)NC(=S)NNC(=O)c2ccc(Cl)cc2)c1	-11.6	92.4	i	32.0*	i	494.5	57.6*	50.5*
CCCCN1/C(=C/c2ccc3ccccc3[n+]2CC)Sc2ccccc21	-427.7	.	.	84.6*	.	.	81.2*	78.8*
CCCCCCCCCCCCCCCC(=O)Nc1ccn(C2OC(CO)C(O)C2O)c(=O)n1 (centres undefined)	.	100.1	.	.	.	.	.	.
Cc1cc(C)n2nc(-c3ccc(F)cc3)nc2n1	2.7	98.8	i	-0.3	i	241.1	.	.
CCN1/C(=C2/SC(=S)NC2=O)Sc2ccccc21	-12.2	93.4	i	20.6	i	209.1	.	.
Cc1ccc(C)c(CN2CCC(CNC(=O)Nc3ccc(F)c(Cl)c3)CC2)c1	-2.8	104.7	i	37.6*	i	423.9	39.8*	68.4*
Brc1c(CSc2nnc(-c3ccco3)o2)nc2ccccn12	-11.8	100.8	i	23.9*	i	225.7	10.0	-4.1
Clc1ccccc1Cc1noc(CN2CCN(c3cnccn3)CC2)n1	-7.1	122.7	i	-3.0	i	416.9	.	.
Cc1cc(C=O)c(C)n1-c1ccc(Oc2ccc([N+](=O)[O-])cn2)cc1	9.1	126.2	i	26.7*	i	308.5	35.9*	52.5*
COc1ccc(CNCC(O)(c2ccc(Cl)cc2)c2ccc(Cl)cc2)cc1	-8.1	101.2	i	31.3*	i	507.6	38.9*	55.6*
CN(CCO)c1cc(NCCCN2CCC(Cc3ccccc3)CC2)c2nonc2c1[N+](=O)[O-]	2.8	97.6	i	-9.8	i	237.2	.	.
O=C(c1ccccc1)C1(c2ccccc2)OC1c1ccccc1 (centres undefined)	.	96.2	.	.	.	.	.	.
CCN(CC)CCNC(=O)CCc1c(C)nc2c(c(C)nn2-c2ccc(C)cc2)c1C	4.4	103.9	i	.	i	151.9	.	17.9
CS(=O)(=O)c1ccc2nc(NC(=O)Nc3ccccc3F)sc2c1	-0.9	88.4*	i	59.2*	i	207.2	36.1*	16.0
COc1ccc(S(=O)(=O)N2CCOCC2)cc1NC(=O)c1c(C)noc1C	.	97.8	.	.	.	.	.	.
C[C@@H]1CN([C@@H](C)CO)C(=O)c2cc(Br)cnc2O[C@@H]1CN(C)S(=O)(=O)c1ccc(F)cc1	.	113.9	.	.	.	.	.	.
O=c1ccc2cc(S(=O)(=O)Nc3ccc(Br)cc3)ccc2o1	-11.1	122.8	i	24.1*	i	561.2	14.1	21.5*
CCCC/C(C)=N/NC(=O)Nc1ccccc1	-2.2	108.2	i	6.5	i	177.6	.	.
CC(c1ccccc1)C1C(C#N)=C(N)SC(N)=C1C#N (centres undefined)	-3.9	107.1	i	-3.2	i	172.6	.	.
O=C(c1ccc(COc2ccccc2Br)cc1)N1CCCCC1	5.4	?	i	25.3*	i	200.8	35.7*	44.4*
COc1ccc(NC(=O)c2cc3c(CO)cnc(C)c3oc2=Nc2cc(OC)cc(OC)c2)cc1	-7.7	106.0	i	36.5*	i	176.2	-21.1	-2.8
COCC(=O)N1CCC(c2nc3ccccc3[nH]2)CC1	.	104.3	.	.	.	.	.	.
Cc1c(C)c2cccnc2c2ncccc12	.	110.6	.	.	.	338.1	.	.
O=[N+]([O-])c1ccc(NC(=S)NCc2ccc(F)cc2)cc1	-11.8	114.2	i	39.8*	i	221.3	59.5*	70.5*
SMILES	pCIP destab	Pemphigus Ab inh	CHT PAM	GPR7 antagonist	CHT block	T cell modulator	GPR7 antag conf	MCHR1 antag
O=S(=O)(c1ccc(OCC(O)CN2CCN(c3ccccc3)CC2)cc1)N1CCOCC1 (centres undefined)	-0.6	103.1	i	25.2*	i	271.5	4.8	11.9
COc1ccc(C)cc1N/C(N)=N/c1nc(C)cc(C)n1	4.1	101.7	i	-7.7	i	301.4	.	.
CNC(=O)C[C@H]1C(=O)N(C2CCCCC2)C[C@@H]1c1ccc(Br)cc1	.	100.8	.	.	.	.	.	.
CC(C)Cc1ccc(C(C)C(=O)Nc2cccnc2)cc1 (centres undefined)	-25.7	101.2	i	54.5*	i	155.7	46.4*	68.3*
O=C(O)COc1ccc(Cl)cc1C1CCCCC1	.	91.9	.	.	.	.	.	.
CN(c1ccccc1)c1ncnc2c1ncn2C	.	122.7	.	.	.	.	.	.
Nc1n[nH]c(N)c1N=Nc1cccc(C(F)(F)F)c1	4.9	106.3	i	41.0*	i	261.2	38.4*	35.9*
COC(=O)C[C@@H]1C[C@H]2c3cc(N(C)C)ccc3O[C@H]2[C@H](CO)O1	.	104.8	.	.	.	.	.	.
CCCCC(=O)NNC(=S)NC(=O)c1ccc([N+](=O)[O-])cc1	-1.1	103.7	i	-7.6	i	298.2	.	.
O=C(C1CCCCC1)N1C[C@H](O)[C@@H](n2cc(C3CC3)nn2)C[C@@H]1c1ccccc1	.	104.8	.	.	.	.	.	.
COc1ccc(Cc2nc3ccc(C(=O)NCCc4ccccn4)cc3o2)cc1OC	-3.2	103.8	i	22.3*	i	173.0	1.5	14.5
S=C(NCCN(C1CCCCC1)C1CCCC1)Nc1cccc(Cl)c1	-12.6	96.8	i	54.9*	i	640.3	60.2*	68.6*
O=C(CC(C(=O)N1CCc2ccccc21)n1ccnc1)NCC1CCCO1 (centres undefined)	5.1	99.0	i	24.3*	i	343.1	3.9	4.1
CN(C)C1=NC[C@H](Cc2ccccc2)N1CC1CCC(C(C)(C)C)CC1 (some centres undefined)	-2.0	102.8	15.3*	44.8*	i	475.3	40.9*	21.1
CC(C)n1cc(NC(=O)c2cc(-c3ccccc3)on2)cn1	3.2	77.0	i	24.3*	i	102.5	14.3	30.0*
c1ccc(Nc2ccccc2Nc2ccccn2)nc1	-593.8	98.2	i	53.1*	i	468.2	-3.7	-6.0
COc1ccc(/C=C2\COc3ccccc3C2=O)cc1OC	-1.7	91.5	i	4.3	i	443.9	.	.
CC12CCC(/C(=C/NNc3ccc([N+](=O)[O-])cc3[N+](=O)[O-])C1=O)C2(C)C (centres undefined)	.	99.3	.	.	.	.	.	.
CCC(=O)Nc1ccc(S(=O)(=O)NC[C@H]2O[C@@H](n3cc(C)c(=O)[nH]c3=O)C[C@@H]2O)cc1	.	106.1	.	.	.	.	.	.
CS(=O)(=O)c1ccc2nc(NC(=O)c3ccccc3)sc2c1	-9.0	104.1	i	-2.4	i	210.4	.	.
